This is an account of results in PMC3149718 (Molecular and cellular biochemistry, 2011).

Residue numbers refer to the chain shown, from its start.

The target in experiment [1] is T1, Cy3-labeled CPTI WT 89-residue peptide (Rattus norvegicus, UniProt P32198).
T1 sequence (P32198 381-469): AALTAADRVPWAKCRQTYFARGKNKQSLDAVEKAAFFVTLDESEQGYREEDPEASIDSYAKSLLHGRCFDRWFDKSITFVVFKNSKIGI
Description: FRET between Cy3-labeled CPTI peptide and Cy5-labeled LCFA-CoA binding proteins. To be noted: Cy5-labeled acceptor protein; for Sensitized Emission R (intermolecular distance): donor Cy3-CPTI WT.

Experiment [2] deals with T2, wild-type CPTI in mitochondria from yeast (Rattus norvegicus, UniProt P32198).
T2 sequence (P32198 1-773): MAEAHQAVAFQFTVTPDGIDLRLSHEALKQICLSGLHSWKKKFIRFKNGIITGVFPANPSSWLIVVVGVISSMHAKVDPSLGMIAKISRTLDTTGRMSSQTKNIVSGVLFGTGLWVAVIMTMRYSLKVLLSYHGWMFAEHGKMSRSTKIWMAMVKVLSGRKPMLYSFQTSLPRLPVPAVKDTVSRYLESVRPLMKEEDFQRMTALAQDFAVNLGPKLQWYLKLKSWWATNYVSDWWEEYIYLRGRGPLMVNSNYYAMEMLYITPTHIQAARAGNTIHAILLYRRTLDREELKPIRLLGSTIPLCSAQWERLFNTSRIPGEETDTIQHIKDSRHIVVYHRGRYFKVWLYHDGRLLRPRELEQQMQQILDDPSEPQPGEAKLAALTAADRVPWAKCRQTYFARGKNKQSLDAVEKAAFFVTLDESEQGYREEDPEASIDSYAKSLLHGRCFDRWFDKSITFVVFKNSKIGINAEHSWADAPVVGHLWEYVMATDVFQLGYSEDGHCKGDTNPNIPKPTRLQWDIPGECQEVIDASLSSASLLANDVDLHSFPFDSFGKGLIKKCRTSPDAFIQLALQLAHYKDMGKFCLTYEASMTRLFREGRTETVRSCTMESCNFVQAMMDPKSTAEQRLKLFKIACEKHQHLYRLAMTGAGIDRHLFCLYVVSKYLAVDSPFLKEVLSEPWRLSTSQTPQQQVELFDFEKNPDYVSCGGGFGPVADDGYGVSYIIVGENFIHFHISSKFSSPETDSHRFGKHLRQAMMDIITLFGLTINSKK
Description: CPTI activity assay. Format: biochemical. In a few lines:
(§1)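 Mitochondria isolated from yeast strains expressing wild-type or mutant CPTI were assayed by forward exchange with L-[methyl-3H]carnitine at a fixed 1.0 mM carnitine, using 150 µg mitochondrial protein. […] Incubation was 5 min at 30°C and was stopped with 6% perchloric acid. Values are mean ± SE.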

In experiment [3] the target is T3, W391A mutant CPTI in mitochondria from yeast (Rattus norvegicus, UniProt P32198, W391A).
T3 sequence (P32198 1-773 W391A): T2 sequence (P32198 1-773) with W391A
Description: CPTI activity assay. It is filed as biochemical. The method, boiled down:
as §1

The target of experiment [4] is T4, W452A mutant CPTI in mitochondria from yeast (Rattus norvegicus, UniProt P32198, W452A).
T4 sequence (P32198 1-773 W452A): T2 sequence (P32198 1-773) with W452A
Description: CPTI activity assay. Format: biochemical. In a few lines: as §1

The target in experiment [5] is T5, Cy3-labeled W452A 89-residue CPTI peptide (Rattus norvegicus, UniProt P32198, W452A).
T5 sequence (P32198 381-469 W452A): T1 sequence (P32198 381-469) with W72A
Description: FRET between Cy3-labeled CPTI peptide and Cy5-labeled LCFA-CoA binding proteins. To be noted: donor Cy3-W452A, Cy5-labeled acceptor protein.

Experiment [6] concerns the target T6, Cy3-labeled W391A 89-residue CPTI peptide (Rattus norvegicus, UniProt P32198, W391A).
T6 sequence (P32198 381-469 W391A): T1 sequence (P32198 381-469) with W11A
Described as above. To be noted: donor Cy3-W391A, Cy5-labeled acceptor protein.

The mark [7] stands for this setting: donor protein 15uM, palmitoyl-CoA to protein molar ratio 7.41.
[8] abbreviates: donor protein 30uM, palmitoyl-CoA to protein molar ratio 3.70.
[9] abbreviates: donor protein 60uM, palmitoyl-CoA to protein molar ratio 1.85.

As for “CytoC: Cytochrome C purchased from Sigma Aldrich, used as control protein [reference compound]”, in experiment [1] (donor Cy3-CPTI WT 30 nM, PBS 24°C), the “Sensitized Emission Kd” value is “no FRET or binding was observed”.

B1: ACBP: Mouse recombinant acyl CoA binding protein (protein)
chain: MSQAEFDKAAEEVKRLKTQPTDEEMLFIYSHFKQATVGDVNTDRPGLLDLKGKAKWDSWNKLKGTSKESAMKTYVEKVDELKKKYGI
modifications: Cy5 dye, approximately 1 dye per protein molecule (in the FRET assay only; unlabelled in circular dichroism)
For the molecule B1, the “CPTI activity, WT” value came to 31.8 ± 2.1 nmol/min/mg in experiment [2] (setting [7]), 27.6 ± 2.4 nmol/min/mg in experiment [2] (setting [8]) and 13.2 ± 0.1 nmol/min/mg in experiment [2] (setting [9]). For the same molecule, the “CPTI activity, W391A” value in experiment [3] (setting [7]) was found to be 3.3 ± 0.1 nmol/min/mg; in experiment [3] (setting [8]) it was 4.5 ± 0.9 nmol/min/mg; in experiment [3] (setting [9]), 5.7 ± 0.1 nmol/min/mg. Also, the “CPTI activity, W452A” value came to 0.7 ± 0.2 nmol/min/mg in experiment [4] (setting [7]), 0.8 ± 0.2 nmol/min/mg in experiment [4] (setting [8]) and 1.3 ± 0.1 nmol/min/mg in experiment [4] (setting [9]). The entries for the “Sensitized Emission R (intermolecular distance)” value in experiment [5], in experiment [6] and in experiment [1] were 65.8 ± 0.2 Å, 65 ± 1 Å and 56 ± 1 Å, respectively.

B2: SCP-2: Human recombinant sterol carrier protein-2 (protein, UniProt P22307 1-547, looked up)
Sterol carrier protein 2: MSSSPWEPATLRRVFVVGVGMTKFVKPGAENSRDYPDLAEEAGKKALADAQIPYSAVDQACVGYVFGDSTCGQRAIYHSLGMTGIPIINVNNNCATGSTALFMARQLIQGGVAECVLALGFEKMSKGSLGIKFSDRTIPTDKHVDLLINKYGLSAHPVAPQMFGYAGKEHMEKYGTKIEHFAKIGWKNHKHSVNNPYSQFQDEYSLDEVMASKEVFDFLTILQCCPTSDGAAAAILASEAFVQKYGLQSKAVEILAQEMMTDLPSSFEEKSIIKMVGFDMSKEAARKCYEKSGLTPNDIDVIELHDCFSTNELLTYEALGLCPEGQGATLVDRGDNTYGGKWVINPSGGLISKGHPLGATGLAQCAELCWQLRGEAGKRQVPGAKVALQHNLGIGGAVVVTLYKMGFPEAASSFRTHQIEAVPTSSASDGFKANLVFKEIEKKLEEEGEQFVKKIGGIFAFKVKDGPGGKEATWVVDVKNGKGSVLPNSDKKADCTITMADSDFLALMTGKMNPQSAFFQGKLKITGNMGLAMKLQNLQLQPGNAKL
modifications: Cy5 label
For B2, the “CPTI activity, WT” value was determined as 31.7 ± 1.1 nmol/min/mg in experiment [2] (setting [7]), 26.1 ± 1.1 nmol/min/mg in experiment [2] (setting [8]) and 16.5 ± 0.1 nmol/min/mg in experiment [2] (setting [9]). The “CPTI activity, W391A” value was determined as 4.7 ± 0.1 nmol/min/mg in experiment [3] (setting [7]), 5.7 ± 0.2 nmol/min/mg in experiment [3] (setting [8]) and 4.5 ± 0.1 nmol/min/mg in experiment [3] (setting [9]). The “CPTI activity, W452A” value in experiment [4] (setting [7]) came out at 0.8 ± 0.2 nmol/min/mg; in experiment [4] (setting [8]), 1.2 ± 0.2 nmol/min/mg; in experiment [4] (setting [9]) it was 0.9 ± 0.2 nmol/min/mg.

B3: L-FABP: Mouse recombinant liver fatty acid binding protein, delipidated (protein)
chain: MNFSGKYQLQSQENFEPFMKAIGLPEDLIQKGKDIKGVSEIVHEGKKIKLTITYGPKVVRNEFTLGEECELETMTGEKVKAVVKLEGDNKMVTTFKGIKSVTELNGDTITNTMTLGDIVYKRVSKRI
modifications: Cy5 dye, approximately 1 dye per protein molecule (in the FRET assay only; unlabelled in circular dichroism)
For B3, the entries for the “CPTI activity, WT” value in experiment [2] (setting [7]), in experiment [2] (setting [8]) and in experiment [2] (setting [9]) were 39.3 ± 2.5 nmol/min/mg, 37.6 ± 0.1 nmol/min/mg and 34.0 ± 0.1 nmol/min/mg, respectively. The “CPTI activity, W391A” value was determined as 4.2 ± 0.1 nmol/min/mg in experiment [3] (setting [7]), 5.9 ± 0.1 nmol/min/mg in experiment [3] (setting [8]) and 7.4 ± 0.1 nmol/min/mg in experiment [3] (setting [9]). Further, the “CPTI activity, W452A” value in experiment [4] (setting [7]) came to 0.9 ± 0.2 nmol/min/mg; in experiment [4] (setting [8]), 1.1 ± 0.1 nmol/min/mg; in experiment [4] (setting [9]), 1.6 ± 0.1 nmol/min/mg. Further, the entries for the “Sensitized Emission R (intermolecular distance)” value in experiment [5], in experiment [6] and in experiment [1] were 82 ± 1 Å, 50 ± 2 Å and 56 ± 3 Å, respectively.
